pIC50: −log10 of the molar value. One block for each molecule: values may come before it. Active and inactive are the calls of the source. The rule behind the calls is not given here.
What was measured:
[1] = Cytotoxicity against human MT4 cells infected with HTLV-1 after 96 hrs by MTT assay; format: cell-based
Summary of the method: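 Mock-infected MT-4 cells (CD4+ T-cells carrying integrated HTLV-1 genome) were seeded at 1×10^5 cells/mL in RPMI-1640 with 10% FCS and penicillin/streptomycin. They were given serial compound dilutions for 96 h at 37 °C, 5% CO2, and viability was read by MTT. The value is the concentration reducing viability by 50%. Mean of two experiments; duplicate variation <15%.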

CCRF-CEM = test: Antiproliferative activity against human CCRF-CEM cells after 96 hrs by MTT assay; format: functional; details: read-out: CC50
Summary of the method: (§1)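 Hematological lines (CCRF-CEM, CCRF-SB, WIL-2NS) were seeded exponentially growing at 1×10^5 cells/mL in RPMI-1640 with 10% FCS, penicillin G and streptomycin. They were exposed to serial dilutions (from 100 mM DMSO stocks) for 96 h at 37 °C, 5% CO2, then read by MTT. The value is the concentration giving 50% proliferation reduction, with controls allowed ≥3 rounds of multiplication. Mean of two experiments; duplicate variation <15%.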

WIL2-NS = test: Antiproliferative activity against human WIL2-NS cells after 96 hrs by MTT assay; format: functional; summary of the method: as §1
CCRF-SB = test: Antiproliferative activity against human CCRF-SB cells after 96 hrs by MTT assay; format: functional; summary of the method: as §1
DU-145 = test: Antiproliferative activity against human DU145 cells after 96 hrs by MTT assay; format: functional; details: DU-145, 96 h, read-out: CC50
Summary of the method: (§2)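 Solid-tumor lines (SK-MEL-28, MCF-7, SK-MES-1, HepG-2, DU-145) were seeded at 1×10^5 cells/mL in their specific media with 10% FCS plus antibiotics. Serial dilutions of compounds (100 mM DMSO stocks diluted in medium) were applied for 96 h at 37 °C, 5% CO2, with MTT readout. 50% proliferation-inhibition concentration; untreated controls underwent ≥3 multiplication rounds; mean of two experiments, duplicate variation <15%.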

HepG2 = test: Antiproliferative activity against human HepG2 cells after 96 hrs by MTT assay; format: functional; details: HepG2, 96 h; summary of the method: as §2
MCF7 = test: Antiproliferative activity against human MCF7 cells after 96 hrs by MTT assay; format: functional; details: MCF7, 96 h; summary of the method: as §2
SK-MES-1 = test: Antiproliferative activity against human SKMES1 cells after 96 hrs by MTT assay; format: functional; details: SK-MES-1, 96 h; summary of the method: as §2
SK-MEL-28 = test: Antiproliferative activity against human SK-MEL-28 cells after 96 hrs by MTT assay; format: functional; details: SK-MEL-28, 96 h; summary of the method: as §2
K562 [2] = test: Cell cycle arrest in human K562 cells assessed as accumulation at G2/M phase at total growth inhibitory compound concentration 24 hrs using propidium iodide staining by FACS analysis (reference value: 18%); format: functional; set-up: scale not given: the % may be the effect or the level left
K562 [3] = test: Cell cycle arrest in human K562 cells assessed as accumulation at S phase at total growth inhibitory compound concentration 24 hrs using propidium iodide staining by FACS analysis (reference value: 47%); format: functional; set-up: scale not given: the % may be the effect or the level left
K562 [4] = test: Cell cycle arrest in human K562 cells assessed as accumulation at G0/G1 phase at total growth inhibitory compound concentration 24 hrs using propidium iodide staining by FACS analysis (reference value: 35%); format: functional; set-up: scale not given: the % may be the effect or the level left
[5] = Displacement of [3H]paclitaxel from biotin-labeled tubulin after 2 hrs by competitive scintillation proximity assay
[6] = Displacement of [3H]colchicine from biotin-labeled tubulin after 2 hrs by competitive scintillation proximity assay
Summary of the method: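 Scintillation proximity format: biotinylated tubulin, reconstituted per manufacturer, was incubated with [3H]colchicine and diluted compound in binding buffer at 37 °C for 2 h. Streptavidin-coated yttrium SPA beads were then added and bound radioactivity counted. IC50 came from nonlinear regression.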

Structure (SMILES): COc1ccc(/C=C(\C#N)n2nnc3cc(Cl)c(Cl)cc32)cc1
CC50 at 96 h [1]: 14 µM | IC50 (50% antiproliferative concentration) (CCRF-CEM): > 100 µM | CC50 (WIL2-NS): > 100 µM | CC50 (CCRF-SB): > 100 µM | IC50 (50% proliferation-inhibition concentration) (DU-145): > 100 µM | CC50 (HepG2): > 100 µM | CC50 (MCF7): > 100 µM | CC50 (SK-MES-1): > 100 µM | CC50 (SK-MEL-28): > 100 µM

Structure (SMILES): N#C/C(=C\c1ccc(Br)cc1)n1nnc2cc(Cl)c(Cl)cc21
CC50 at 96 h [1]: 5.4 µM | IC50 (50% antiproliferative concentration) (CCRF-CEM): 5.3 µM | CC50 (WIL2-NS): 18 µM | CC50 (CCRF-SB): 12 µM | IC50 (50% proliferation-inhibition concentration) (DU-145): 7 µM | CC50 (HepG2): 12 µM | CC50 (MCF7): 8.4 µM | CC50 (SK-MES-1): 10 µM | CC50 (SK-MEL-28): 10 µM

Structure (SMILES): COc1ccc(/C=C(\C#N)n2nnc3ccccc32)cc1
CC50 at 96 h [1]: 0.05 µM | IC50 (50% antiproliferative concentration) (CCRF-CEM): 0.2 µM | CC50 (WIL2-NS): 0.1 µM | CC50 (CCRF-SB): 0.09 µM | Activity (K562 [2]): 70.5% | Activity (K562 [3]): 24% | Activity (K562 [4]): 5.5% | IC50 (50% proliferation-inhibition concentration) (DU-145): 0.6 µM | CC50 (HepG2): 0.8 µM | CC50 (MCF7): 0.1 µM | CC50 (SK-MES-1): 0.6 µM | CC50 (SK-MEL-28): 0.2 µM

Structure (SMILES): COc1cc(/C=C(\C#N)n2nnc3ccccc32)cc(OC)c1OC
CC50 at 96 h [1]: 2.5 µM

Structure (SMILES): COc1cc([C@@H]2c3cc4c(cc3[C@@H](O[C@@H]3O[C@@H]5CO[C@@H](C)O[C@H]5[C@H](O)[C@H]3O)[C@H]3COC(=O)[C@H]23)OCO4)cc(OC)c1O [ETOPOSIDE]
CC50 at 96 h [1]: 0.09 µM | CC50 (WIL2-NS): 0.2 µM | CC50 (CCRF-SB): 0.1 µM | CC50 (HepG2): 0.7 µM | CC50 (MCF7): 1 µM | CC50 (SK-MES-1): 0.3 µM | CC50 (SK-MEL-28): 1.2 µM

Structure (SMILES): N#C/C(=C\c1cccs1)n1nc2ccccc2n1
CC50 at 96 h [1]: 132 µM

Structure (SMILES): N#C/C(=C\c1ccc2c(c1)OCO2)n1nnc2ccc(C(F)(F)F)cc21
CC50 at 96 h [1]: 52 µM

Structure (SMILES): COc1cccc(/C=C(\C#N)n2nnc3ccccc32)c1
CC50 at 96 h [1]: 4.7 µM

Structure (SMILES): COc1ccc(/C=C(\C#N)n2nnc3ccccc32)cc1OC
CC50 at 96 h [1]: 7.5 µM

Structure (SMILES): N#C/C(=C\c1ccccc1[N+](=O)[O-])n1nnc2ccccc21
CC50 at 96 h [1]: 31 µM

Structure (SMILES): N#C/C(=C\c1ccc(F)cc1)n1nc2ccccc2n1
CC50 at 96 h [1]: 32 µM

Structure (SMILES): N#C/C(=C\c1ccc(C(=O)O)cc1)n1nc2ccccc2n1
CC50 at 96 h [1]: 16 µM

Structure (SMILES): Cc1ccc(/C=C(\C#N)n2nc3ccccc3n2)cc1
CC50 at 96 h [1]: 20 µM

Structure (SMILES): N#C/C(=C\c1ccc(C(=O)O)cc1)n1nnc2ccccc21
CC50 at 96 h [1]: 17 µM

inhibition [5]: inactive | pIC50 [6]: 6.07
Structure (SMILES): N#C/C(=C\c1ccc2c(c1)OCO2)n1nnc2ccccc21
CC50 at 96 h [1]: 0.1 µM | IC50 (50% antiproliferative concentration) (CCRF-CEM): 0.9 µM | CC50 (WIL2-NS): 0.6 µM | CC50 (CCRF-SB): 0.6 µM | Activity (K562 [2]): 66.34% | Activity (K562 [3]): 22.67% | Activity (K562 [4]): 10.9% | IC50 (50% proliferation-inhibition concentration) (DU-145): 3.4 µM | CC50 (HepG2): 3.1 µM | CC50 (MCF7): 1.3 µM | CC50 (SK-MES-1): 3.3 µM | CC50 (SK-MEL-28): 3.3 µM

Structure (SMILES): N#C/C(=C\c1ccccc1I)n1nnc2ccccc21
CC50 at 96 h [1]: 25 µM

Structure (SMILES): N#C/C(=C\c1ccc(Cl)cc1Cl)n1nnc2ccccc21
CC50 at 96 h [1]: 6 µM

Structure (SMILES): N#C/C(=C\c1ccccc1)n1nc2ccccc2n1
CC50 at 96 h [1]: 12 µM

Structure (SMILES): N#C/C(=C\c1ccc(Cl)cc1)n1nnc2ccccc21
CC50 at 96 h [1]: 0.4 µM

Structure (SMILES): N#C/C(=C\c1ccco1)n1nc2ccccc2n1
CC50 at 96 h [1]: 375 µM

Structure (SMILES): N#C/C(=C\c1ccccc1)n1nnc2ccccc21
CC50 at 96 h [1]: 4 µM

Structure (SMILES): Cc1cc2nnn(/C(C#N)=C/c3ccc4c(c3)OCO4)c2cc1C
CC50 at 96 h [1]: 1.3 µM

Structure (SMILES): COc1ccccc1/C=C(\C#N)n1nnc2ccccc21
CC50 at 96 h [1]: 8.3 µM

Structure (SMILES): Cc1cc2nnn(/C(C#N)=C/c3ccc(Cl)cc3)c2cc1C
CC50 at 96 h [1]: 24 µM

Structure (SMILES): N#C/C(=C\c1ccc([N+](=O)[O-])cc1)n1nc2ccccc2n1
CC50 at 96 h [1]: 0.4 µM

Structure (SMILES): N#C/C(=C\c1cccc([N+](=O)[O-])c1)n1nnc2ccccc21
CC50 at 96 h [1]: 0.4 µM

Structure (SMILES): Sc1ncnc2nc[nH]c12 [MERCAPTOPURINE ANHYDROUS]
CC50 at 96 h [1]: 0.1 µM | CC50 (WIL2-NS): 3 µM | CC50 (CCRF-SB): 1.1 µM | CC50 (HepG2): 8 µM | CC50 (MCF7): 3.2 µM | CC50 (SK-MES-1): 58 µM | CC50 (SK-MEL-28): 15 µM

Structure (SMILES): COc1ccc(/C=C(\C#N)n2nnc3ccc(C(F)(F)F)cc32)cc1
CC50 at 96 h [1]: 200 µM

Structure (SMILES): COc1ccc(/C=C(\C#N)n2nc3ccccc3n2)cc1OC
CC50 at 96 h [1]: 360 µM

Structure (SMILES): Cc1cc2nnn(/C(C#N)=C/c3cccc([N+](=O)[O-])c3)c2cc1C
CC50 at 96 h [1]: 0.5 µM

Structure (SMILES): N#C/C(=C\c1ccc(Br)cc1)n1nnc2ccccc21
CC50 at 96 h [1]: 0.4 µM | IC50 (50% antiproliferative concentration) (CCRF-CEM): 0.4 µM | CC50 (WIL2-NS): 0.6 µM | CC50 (CCRF-SB): 0.3 µM | Activity (K562 [2]): 35.34% | Activity (K562 [3]): 22.41% | Activity (K562 [4]): 42.25% | IC50 (50% proliferation-inhibition concentration) (DU-145): 1.7 µM | CC50 (HepG2): 2.1 µM | CC50 (MCF7): 0.7 µM | CC50 (SK-MES-1): 2.4 µM | CC50 (SK-MEL-28): 1.1 µM

Structure (SMILES): Cc1ccc(/C=C(\C#N)n2nnc3cc(Cl)c(Cl)cc32)cc1
CC50 at 96 h [1]: 1.7 µM | IC50 (50% antiproliferative concentration) (CCRF-CEM): 2.8 µM | CC50 (WIL2-NS): 7 µM | CC50 (CCRF-SB): 2.8 µM | Activity (K562 [2]): 67% | Activity (K562 [3]): 15.5% | Activity (K562 [4]): 18.5% | IC50 (50% proliferation-inhibition concentration) (DU-145): 17 µM | CC50 (HepG2): 21 µM | CC50 (MCF7): 27 µM | CC50 (SK-MES-1): 27 µM | CC50 (SK-MEL-28): 20 µM

Structure (SMILES): Cc1ccc(/C=C(\C#N)n2nnc3ccccc32)cc1
CC50 at 96 h [1]: 0.5 µM | IC50 (50% antiproliferative concentration) (CCRF-CEM): 0.2 µM | CC50 (WIL2-NS): 0.2 µM | CC50 (CCRF-SB): 0.07 µM | IC50 (50% proliferation-inhibition concentration) (DU-145): 0.5 µM | CC50 (HepG2): 2.2 µM | CC50 (MCF7): 0.7 µM | CC50 (SK-MES-1): 1.7 µM | CC50 (SK-MEL-28): 0.3 µM

Structure (SMILES): N#C/C(=C\c1cccc([N+](=O)[O-])c1)n1nnc2cc(C(F)(F)F)ccc21
CC50 at 96 h [1]: 0.7 µM

Structure (SMILES): N#C/C(=C\c1ccc(Cl)cc1)n1nc2ccccc2n1
CC50 at 96 h [1]: 16 µM

Reference: ChEMBL document CHEMBL1833825, “3-Aryl-2-[1H-benzotriazol-1-yl]acrylonitriles: a novel class of potent tubulin inhibitors” (Eur J Med Chem, 2011)
